Laboratory results reported in article PMC11047177 (ESMO Open, 2024).

Experiments:
PRMT5 = PRMT5 (Homo sapiens, UniProt O14744); test: Plasma SDMA pharmacodynamics by LC/MS; assay type: in vivo
Method in brief: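 Plasma SDMA, a catabolic product of PRMT5 activity, was measured by LC/MS during oral test-compound dosing. Part 1 samples: pre-dose, 2 and 6 h on C1D1; 12 h C1D1 or pre-dose C1D2; pre-dose C1D8; pre-dose, 2 and 6 h on C1D15; pre-dose C1D22, C2D1 and C3D1. Part 2 samples: pre-dose C1D1, C1D8, C1D15, C1D22, C2D1, C3D1 and end of treatment.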

[1] = tested on: selected locally advanced or metastatic solid tumors; test: Tumor response by RECIST v1.1; assay type: in vivo, human; details: for Duration of response (DoR): part 1

Sequence of PRMT5 (O14744 whole entry): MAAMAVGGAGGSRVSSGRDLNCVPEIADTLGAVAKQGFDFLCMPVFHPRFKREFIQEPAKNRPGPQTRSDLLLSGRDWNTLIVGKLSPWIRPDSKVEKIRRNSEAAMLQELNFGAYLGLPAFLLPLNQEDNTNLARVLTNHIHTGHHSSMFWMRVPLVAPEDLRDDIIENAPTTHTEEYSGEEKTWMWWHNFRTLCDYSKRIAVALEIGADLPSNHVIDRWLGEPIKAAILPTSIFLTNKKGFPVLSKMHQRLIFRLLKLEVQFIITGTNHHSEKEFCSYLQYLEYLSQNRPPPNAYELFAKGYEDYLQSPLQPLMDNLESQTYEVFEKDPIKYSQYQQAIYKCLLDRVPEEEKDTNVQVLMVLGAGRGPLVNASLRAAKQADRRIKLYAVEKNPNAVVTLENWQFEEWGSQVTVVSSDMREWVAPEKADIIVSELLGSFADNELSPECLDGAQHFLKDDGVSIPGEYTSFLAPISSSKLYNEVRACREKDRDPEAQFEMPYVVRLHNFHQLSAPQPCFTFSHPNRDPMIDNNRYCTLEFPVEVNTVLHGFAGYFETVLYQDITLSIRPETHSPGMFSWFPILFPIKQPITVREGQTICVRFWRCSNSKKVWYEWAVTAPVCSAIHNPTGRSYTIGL
Sequence of PRMT5 (Q9BQA1 whole entry partner): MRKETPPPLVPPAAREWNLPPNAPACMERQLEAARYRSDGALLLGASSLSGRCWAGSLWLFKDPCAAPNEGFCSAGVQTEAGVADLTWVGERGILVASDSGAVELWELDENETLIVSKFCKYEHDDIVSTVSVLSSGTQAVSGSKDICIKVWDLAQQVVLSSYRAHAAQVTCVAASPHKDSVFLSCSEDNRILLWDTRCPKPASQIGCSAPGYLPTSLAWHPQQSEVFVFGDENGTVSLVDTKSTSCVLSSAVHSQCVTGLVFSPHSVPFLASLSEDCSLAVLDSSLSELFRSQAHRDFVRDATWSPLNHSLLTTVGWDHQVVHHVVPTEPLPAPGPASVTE

For `Cc1ncnc2c1ccn2[C@@H]1C[C@H](Oc2cc(C(F)F)c(F)c3c2CNCC3)[C@@H](O)[C@H]1O` [PF-06939999], the “Plasma SDMA inhibition” value (PRMT5; 14-28 days post-dose, 0.5 mg q.d. or b.i.d.) was about 60%, the “Plasma SDMA inhibition” value (PRMT5; RP2D, 6 mg q.d.) was “around 80%” and the Objective response rate ([1]; part 1 + part 2, 3/54 patients) was 6%. For the same compound, the Stable disease ([1]; part 1 + part 2, 19 patients, response-assessable population (44 patients)) was 43.2%, the “Confirmed PRs” value ([1]; part 1, 28 patients treated, two patients (HNSCC 2 mg b.i.d., NSCLC 4 mg b.i.d.)) was 7% and the “Duration of response (DoR)” value ([1]; confirmed responder with HNSCC, 2 mg b.i.d.) was 4 months. For the same compound, the “Duration of response (DoR)” value ([1]; confirmed responder with NSCLC, 4 mg b.i.d.) was 5 months, the Progressive disease ([1]; part 2, 26 patients, 6 mg q.d., 8 patients) was 31% and the Disease control ([1]; part 2, 26 patients, 6 mg q.d., 11 patients) was 42%. The “Confirmed PR” value ([1]; part 2, 26 patients, 6 mg q.d., one patient with NSCLC) was 4%.
